Hits are enriched below; roughly 1.5% of the tested compounds scored in any of these assays.
b-catenin transl – modulators of beta-catenin nuclear translocation, primary screen, imaging, HeLa cells, immunofluorescence, high-content | nuclear translocation activity, % at 5 µM | actives 0.3% (n = 190,000) | AID 1665, 2009;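 active = nuclear translocation activity above 50% at 5 µM, with a well cell count of 50 or more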;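 also: per-cell ratio of nuclear to cytoplasmic median beta-catenin stain intensity; plate controls were DMSO negative control for no effect and GSK-3 inhibitor IX positive control for full effect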
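assay system = human HeLa cells, endogenous beta-catenin | times = compound treatment 24 h, 37°C, 5% CO2 | detection = Anti-beta-catenin immunofluorescence on PFA-fixed, Triton-permeabilized cells, DAPI nuclei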
MT stabilize HCS – microtubule stabilizers in HeLa cells, primary screen, imaging, high-content imaging; HeLa tubulin immunostaining HCS, 24 h; share of cells brighter than vehicle mean+2SD; % tubulin-high responders, % at 10 µM; actives 0.83% (n = 200,000); AID 2205, 2009;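 active = plate Z-score above 3 for both tubulin-high and condensed-nucleus cell shares, with cell loss under 80%, at 10 µM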;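 also: anti alpha tubulin signal scored within the nucleus-defined area of each cell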
Tb hexokinase – Trypanosoma brucei hexokinase 1 inhibitors, primary screen, biochemical, G6PDH-coupled NADH absorbance, MLSCN library; hexokinase 1 [Trypanosoma brucei]; recombinant TbHK1, G6PDH-coupled NADH A340; inhibition, % at 10 µM; actives 0.11% (n = 220,000);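 active = inhibition of 50% or more in the single-dose primary screen; inactive = inhibition below 50%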
Rad51 HR inh – human RAD51 strand exchange inhibitors, primary screen, biochemical, fluorescence; inhibition, % at 10 µM; AID 1385, 2008; hRad51 DNA strand exchange, fluorescence dequenching; DNA repair protein RAD51 homolog 1 (Homo sapiens), Q06609; actives 0.085% (n = 200,000);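 active = inhibition above 40% at the single screening dose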;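 also: 0% = DMSO control wells and 100% = blanks with heterologous ssDNA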
Target sequence (Q06609 whole entry, looked up): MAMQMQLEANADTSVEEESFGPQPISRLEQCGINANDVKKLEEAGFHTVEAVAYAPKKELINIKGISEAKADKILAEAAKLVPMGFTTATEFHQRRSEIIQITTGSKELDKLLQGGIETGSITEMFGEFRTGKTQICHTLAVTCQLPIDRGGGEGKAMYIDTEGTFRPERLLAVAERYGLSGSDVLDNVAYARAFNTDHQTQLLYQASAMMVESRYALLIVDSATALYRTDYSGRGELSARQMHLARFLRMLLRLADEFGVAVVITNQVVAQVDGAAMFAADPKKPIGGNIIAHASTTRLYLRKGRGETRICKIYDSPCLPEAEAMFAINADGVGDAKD
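material = hRad51 filaments on single-stranded DNA | reagent = Donor/quencher-labelled 47-bp dsDNA substrate | compound = 10 µM final, single point | schedule = strand-exchange reaction 15 min at room temperature | measured by = fluorescein emission 520 nm, excitation 485 nm | read-out basis = % inhibition versus plate control and blank means | benchmarks = plate controls and plate blanks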
Dynein transport – inhibitors of GR-EGFP nuclear translocation, primary screen, dynein cargo transport inhibitor project, imaging, high-content, 3617.4 mouse cells; test concentration mostly 20 µM; stimulated with dexamethasone, 1 µM; stronger effect = lower value; z-score, hits read low; AID 1381, 2008; actives 0.47% (n = 220,000);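 active = plate z-score of nuclear minus cytoplasmic receptor signal below a set negative limit, without overly bright fluorescence or cell loss, cut at about -3.5 in these data, passing the limit was not always enough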;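 also: z-score of nuclear minus cytoplasmic ring GR-EGFP intensity difference per well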
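Buffer or medium: tet-free medium with charcoal-stripped serum / Also added: dexamethasone agonist, 1.0 µM final, for 30 min / Timing: induction 48 h, compound 1 h, agonist 30 min / Measured by: high-content fluorescence imaging after fixation / Read-out: nuclear-to-cytoplasmic GR-EGFP distribution per well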
* hit, by the source's call; nt = not tested or not shown.

SMILES	b-catenin transl	MT stabilize HCS	Tb hexokinase	Rad51 HR inh	Dynein transport
O=S(=O)(c1ccc(Br)cc1Cl)N1CCN(CCO)CC1	-3	3	-3	-5	0.0046
Nc1cccc2c1C(=O)N(CC(=O)NC13CC4CC(CC(C4)C1)C3)C2=O	4	5	-4	-4	0.51
S=C(Nc1ccccn1)Nc1ccccc1Cl	-1	3	-1	nt	0.24
O=C1CC(c2ccccc2)CC(O)=C1C=Nc1ccccc1Cl (stereo unspecified)	8	3	0	nt	0.047
CCn1nc(NC(=O)C2CCCO2)c2cc3cccc(C)c3nc21 (stereo unspecified)	0	nt	-4	4	1.7
Cc1ccc(C(=O)Nc2cccc(C(F)(F)F)c2)cc1NC(=O)c1csc(-c2ccncc2)n1	70*	nt	-15	2	0.24
C=CCn1c(SCc2cc(C(C)=O)ccc2OCC)nc2ccccc2c1=O	98*	18*	-17	1	-0.41
CCCC1=Nc2cc(C(=O)NCCCOCC)ccc2Sc2ccccc21	105*	15	-8	2	1.6
Cc1ccc(-c2cc(C(=O)N/N=C/c3c(C)nn(-c4ccccc4)c3C)[nH]n2)cc1	102*	4	-14	nt	0.14
COc1ccc(Cc2nnc(NC(=O)c3cccc(C)c3)s2)cc1	0	3	-2	4	-0.22
Cc1cc(Nc2ccc(Cl)cc2)n(-c2ccccc2)n1	-2	1	0	nt	0.65
COc1ccccc1N=CC1=C(O)CC(c2ccccc2)CC1=O (stereo unspecified)	96*	5	-7	-10	-0.44
Cc1cccc(OCCCC(=O)Nc2ccc(S(N)(=O)=O)cc2)c1	0	2	5	0	0.54
COc1cc2nc(SCC(=O)NC3CC3)n(CCC3=CCCCC3)c(=O)c2cc1OC	nt	3	-8	nt	-0.67
C=CCn1c(C)cc(C(=O)Cn2nc(C(=O)O)c3ccccc3c2=O)c1C	3	3	-2	-23	-0.82
Cc1cccc(C(=O)NC(CC(=O)O)c2ccc(OC3CCCC3)cc2)c1[N+](=O)[O-] (stereo unspecified)	0	2	3	44*	0.11
Cc1cccc(N2CCN(C(=O)c3ccc4ncsc4c3)CC2)c1C	150*	43*	-4	nt	0.026
Cc1cccc(-c2nnn(Cc3nnc(NC(=O)c4ccccc4)s3)n2)c1	-2	3	5	88*	-0.79
COc1ccc2c(c1)C(C)=CC(C)(C)N2S(=O)(=O)c1ccc(Br)cc1	76*	5	14	-6	-0.46
O=C(NC(=O)N1CCN(c2ccc(F)cc2)CC1)c1ccccc1	nt	1	-5	-10	-1.3
CCO[C@H]1OC(C(=O)NCc2nc3ccccc3[nH]2)=C[C@@H](c2ccccc2)[C@@H]1CCCO	-2	3	-6	8	2.2
O=C1/C(=C\c2ccc3ccccc3c2)CCCc2ccccc21	50*	30*	0	6	-0.86
COc1cccc(C(=O)Nc2sc3c(c2C#N)CCN(C(C)=O)C3)c1	53*	28*	-16	-31	0.36
Cc1ccc2nc(-c3ccc4c(c3)OCCO4)cn2c1	56*	nt	-14	2	-0.35
Cc1ccc(N=Nc2c(N)[nH]n3c(=O)c4c(nc23)CCCC4)cc1	2	24*	8	nt	-0.46
SMILES	b-catenin transl	MT stabilize HCS	Tb hexokinase	Rad51 HR inh	Dynein transport
COc1cccc(C=Nc2ccccc2C(=O)Nc2ccccc2)c1O	nt	4	30	-1	-0.78
CCCC(=O)N1CCN(c2ccc(NC(=O)c3ccc(Br)o3)cc2)CC1	-2	2	-17	14	-0.97
CN1CCC(N(C)C(=O)/C(C#N)=C/c2ccc(OC(F)F)cc2)CC1	-1	nt	-12	45*	0.14
O=[N+]([O-])c1ccc(S(=O)(=O)CC(CN2CCOCC2)N2CCOCC2)cc1 (stereo unspecified)	2	3	3	-2	-0.28
COc1ccc(C2=NOC(C(=O)NCc3ccc(F)cc3)C2)cc1 (stereo unspecified)	65*	6	20	nt	-1.1
COC(=O)c1nc(N)sc1-c1ccccc1	1	2	-17	76*	0.16
Cc1cccc(-n2ncc3c(NCc4ccco4)ncnc32)c1	45	28*	3	nt	-1.9
CC(=O)Nc1c([N+](=O)[O-])cc2[nH]c(=O)[nH]c2c1[N+](=O)[O-]	-3	3	-10	8	-0.89
O=C1/C(=C\c2ccccc2)CCc2c1[nH]c1ccccc21	0	21*	-4	4	0.22
CC1=Nc2cc(C(=O)NCCCOC(C)C)ccc2Sc2ccc(C)cc21	38	12	-6	5	0.041
O=C(O)COc1ccccc1C(Nc1cccnc1)c1cc(Cl)c2cccnc2c1O (stereo unspecified)	-1	3	14	-6	-0.23
CC1=C(C(=O)Nc2ccccc2F)C(c2ccsc2)C2=C(CC(C)(C)CC2=O)N1 (stereo unspecified)	0	15*	-9	-4	-0.15
CC(C)(C)c1nc2ccccc2c2nnc(SCC(=O)Nc3nccs3)n12	40	42*	-10	-3	0.83
CCOP(=O)(OCC)C(NC(=O)Nc1ccc(Cl)c(Cl)c1)C(N)=O (stereo unspecified)	0	5	-8	nt	1.8
CC(C)c1ccc(/C=N/NC(=O)c2ccccc2Cl)cc1	-1	23*	3	7	-1.1
O=C(C1CCN(S(=O)(=O)c2ccc(-n3cnnn3)cc2)CC1)N1CCN(c2ccccc2)CC1	nt	2	-6	-1	-0.17
CCOCCCNC(=O)c1ccc(OC)cc1	-1	2	4	4	0.035
Cn1cnnc1Sc1cc(N2CCN(S(=O)(=O)c3ccccc3)CC2)ccc1[N+](=O)[O-]	1	5	-2	nt	1.1
Cc1ccc(Cl)cc1N1CCN(C(=O)Cc2csc(Nc3nc(=S)[nH]c4ccccc34)n2)CC1	-1	9.5*	-8	-74	-0.8
COC(=O)/C=C/S(=O)(=O)c1ccc(NC(C)=O)cc1	-6	1	1	-17	-3.9*
COc1ccc(/C=C/C(=O)O)cc1S(=O)(=O)N1CCc2ccccc2C1	0	3	-4	-3	-0.34
COc1cc2nc(SCc3c(C)noc3C)n(CCC3=CCCCC3)c(=O)c2cc1OC	-1	38*	-15	3	-0.72
Cc1nn(-c2ccccc2)c(C)c1/C=N/NC(=O)c1cc(C(C)(C)C)[nH]n1	0	3	-12	3	2.3
O=C(c1ccco1)N1CCN(c2ncnc3scc(-c4ccccc4)c23)CC1	nt	1	-2	-2	2.6
OCCC1CN(Cc2cccc(-c3ccco3)c2)CCN1Cc1ccsc1 (stereo unspecified)	1	1	-3	4	0.43
CCOC(=O)C1=C(N)n2c(s/c(=C\c3ccco3)c2=O)=C(C(=O)OCC)C1c1ccco1 (stereo unspecified)	55*	47*	-12	5	-1.4
